Measured values pooled from the literature.
CDK1: Cyclin-dependent kinase 1 (CDK1, Homo sapiens, UniProt P06493)
DPP4: Dipeptidyl peptidase 4 (DPP4, Homo sapiens, UniProt P27487)
CDK9: Cyclin-dependent kinase 9 (CDK9, Homo sapiens, UniProt P50750)

| SMILES | target | effect on | action | method | concentration | quantity | value |
| --- | --- | --- | --- | --- | --- | --- | --- |
| CCO[C@@H](Cc1ccc(OCCc2ccc(OS(C)(=O)=O)cc2)cc1)C(=O)O | CDK1 | enzyme activity | inhibitor | ADP detection | 100 µM | inhibition | 96.9% |
| Cn1c(=O)cc(N2CCC(N)CC2)n(Cc2nc3ccccc3c(=O)n2-c2ccc(F)cc2)c1=O | DPP4 | enzyme activity | inhibitor |  | 20 µM | inhibition | 19.9% |
| Cc1cc([C@@H](C)Nc2ccccc2C(=O)O)c2nc(N3CCC(F)(F)CC3)c(C#N)c(=O)n2c1 | RAC-alpha serine/threonine-protein kinase (AKT1, Homo sapiens, UniProt P31749) | binding |  | competition with immobilised ligand | 1 µM | remaining binding | 100% |
| CNc1ncc2c(/C=C/C(=O)N3CCC(OC)CC3)nn(Cc3cccc(C(F)(F)F)c3)c2n1 | Cyclin-dependent kinase 1, with cyclin A2 (CDK1, Homo sapiens, UniProt P06493) | enzyme activity | inhibitor | radiometric | 1 µM | remaining activity | 86% |
| CC(=O)c1c(C)c2cnc(Nc3ccc(N4CCNCC4)cn3)nc2n(C2CCCC2)c1=O | CDK9 | enzyme activity | inhibitor | ADP detection | 1 µM | activity vs control | 106% |
| Cn1c(=O)cc(N2CCC(N)CC2)n(Cc2nc3ccc(Br)cc3c(=O)n2-c2ccccc2)c1=O | DPP4 | enzyme activity | inhibitor |  | 20 µM | inhibition | 12.9% |
| COc1cc(-c2cncc3c2CN(C)Cc2cc(N4CCNCC4)ccc2-3)cc(OC)c1OC | Cyclin-dependent kinase 9, with cyclin T1 (CDK9, Homo sapiens, UniProt P50750) | enzyme activity | inhibitor |  | 1 µM | remaining activity | 100% |
| O=C1NC(=NCc2cccs2)S/C1=C\c1ccc2ncccc2c1 | CDK1 | enzyme activity | inhibitor | ADP detection | 10 µM | inhibition | 100% |
| COc1ccc(S(=O)(=O)N(CC(=O)NO)CC(C)C)cc1 | Stromelysin-2 (Homo sapiens, UniProt P09238) | enzyme activity | inhibitor |  | 0.5 µM | inhibition | 47.4% |
| Cn1c(=O)cc(N2CCC(N)CC2)n(Cc2nc3ccccc3c(=O)n2-c2cccc(C(F)(F)F)c2)c1=O | DPP4 | enzyme activity | inhibitor |  | 20 µM | inhibition | 25.6% |
| CN(C)c1ncnc2c1ncn2[C@@H]1O[C@H](CCl)[C@@H](NC(=O)[C@H](CSC(c2ccccc2)c2ccccc2)NC(=O)OC(C)(C)C)[C@H]1O | Aminopeptidase N (ANPEP, Homo sapiens, UniProt P15144) | enzyme activity | inhibitor | fluorescence | 10 µM | inhibition | 4.6% |
| C=CC(=O)N1CCC(COCC(=O)N2CCN(c3nc(-c4cnc(N)nc4C(F)F)nc(N4CCOC[C@@H]4C)n3)CC2)CC1 | CDK9 | binding |  | competition with immobilised ligand | 1 µM | remaining binding | 100% |
| Cc1cc2cc(Oc3ccnc(Nc4cccc(CS(=O)(=O)NCCN(C)C)c4)n3)ccc2[nH]1 | CDK1 | enzyme activity | inhibitor | ADP detection | 10 µM | inhibition | 51.5% |
